According to ChEMBL document CHEMBL4270599, “Synthesis of a 3'-C-ethynyl-β-d-ribofuranose purine nucleoside library: Discovery of C7-deazapurine analogs as potent antiproliferative nucleosides” (Eur J Med Chem, 2018):
pIC50: −log10 of the molar value.

Legend:
Hs-578T = assay: Growth inhibition of human Hs 578T cells assessed as cell growth at 10^-5 M incubated for 48 hrs by sulforhodamine B assay relative to control; format: functional; conditions: read-out: Activity
MDA-MB-468 = assay: Growth inhibition of human MDA-MB-468 cells assessed as cell growth at 10^-7 M incubated for 48 hrs by sulforhodamine B assay relative to control; format: functional; conditions: MDA-MB-468, 48 h, read-out: Activity
HCT-116 = assay: Growth inhibition of human HCT116 cells assessed as cell growth at 10^-4 M incubated for 48 hrs by sulforhodamine B assay relative to control; format: functional; conditions: HCT-116, 48 h, read-out: Activity
A549 [1] = assay: Growth inhibition of human A549/ATCC cells assessed as cell growth at 10^-6 M incubated for 48 hrs by sulforhodamine B assay relative to control; format: functional; conditions: A549, 48 h, read-out: Activity
HL-60(TB) [2] = assay: Growth inhibition of human HL-60(TB) cells assessed as cell growth at 10^-6 M incubated for 48 hrs by sulforhodamine B assay relative to control; format: functional; conditions: HL-60, 48 h, read-out: Activity
U-251 = assay: Cytotoxicity against human U251 cells after 48 hrs by SRB assay; format: functional; conditions: U-251, 48 h
OVCAR-3 [3] = assay: Growth inhibition of human OVCAR3 cells assessed as cell growth at 10^-7 M incubated for 48 hrs by sulforhodamine B assay relative to control; format: functional; conditions: OVCAR-3, 48 h, read-out: Activity
OVCAR-4 = assay: Cytotoxicity against human OVCAR4 cells after 48 hrs by SRB assay; format: functional; conditions: OVCAR-4, 48 h
RXF 393 = assay: Growth inhibition of human RXF393 cells assessed as cell growth at 10^-6 M incubated for 48 hrs by sulforhodamine B assay relative to control; format: functional; conditions: RXF 393, 48 h, read-out: Activity
SF-295 = assay: Cytotoxicity against human SF295 cells after 48 hrs by SRB assay; format: functional; conditions: SF-295, 48 h
OVCAR-3 [4] = assay: Growth inhibition of human OVCAR3 cells assessed as cell growth at 10^-6 M incubated for 48 hrs by sulforhodamine B assay relative to control; format: functional; conditions: OVCAR-3, 48 h, read-out: Activity
K562 = assay: Cytotoxicity against human K562 cells after 48 hrs by SRB assay; format: functional; conditions: K562, 48 h
SW-620 [5] = assay: Growth inhibition of human SW620 cells assessed as cell growth at 10^-4 M incubated for 48 hrs by sulforhodamine B assay relative to control; format: functional; conditions: SW-620, 48 h, read-out: Activity
SW-620 [6] = assay: Cytotoxicity against human SW620 cells after 48 hrs by SRB assay; format: functional; conditions: SW-620, 48 h
HOP-92 [7] = assay: Cytotoxicity against human HOP92 cells after 48 hrs by SRB assay; format: functional; conditions: HOP-92, 48 h
Malme-3M = assay: Growth inhibition of human MALME-3M cells assessed as cell growth at 10^-8 M incubated for 48 hrs by sulforhodamine B assay relative to control; format: functional; conditions: read-out: Activity
A549 [8] = assay: Growth inhibition of human A549/ATCC cells assessed as cell growth at 10^-8 M incubated for 48 hrs by sulforhodamine B assay relative to control; format: functional; conditions: A549, 48 h, read-out: Activity
SK-OV-3 = assay: Cytotoxicity against human SKOV3 cells after 48 hrs by SRB assay; format: functional; conditions: SK-OV-3, 48 h
HL-60(TB) [9] = assay: Growth inhibition of human HL-60(TB) cells assessed as cell growth at 10^-7 M incubated for 48 hrs by sulforhodamine B assay relative to control; format: functional; conditions: HL-60, 48 h, read-out: Activity
HOP-62 = assay: Growth inhibition of human HOP62 cells assessed as cell growth at 10^-7 M incubated for 48 hrs by sulforhodamine B assay relative to control; format: functional; conditions: HOP-62, 48 h, read-out: Activity
CCRF-CEM = assay: Antiproliferative activity against human CEM cells after 72 hrs by Coulter counter method; format: functional, cell-based
Procedure, shortened: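 Cell count assay in 96-well microtiter plates; (5–7.5) × 10⁴ tumor cells per well plus test compound. Cells proliferated at 37 °C in humidified CO₂-controlled atmosphere, 48 h for murine leukemia L1210, 72 h for human lymphocytic CEM and cervix carcinoma HeLa. Counted by Coulter counter; IC₅₀ is the concentration that inhibits proliferation by 50%.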

HT-29 = assay: Cytotoxicity against human HT-29 cells after 48 hrs by SRB assay; format: functional; conditions: HT-29, 48 h
UACC-62 = assay: Cytotoxicity against human UACC62 cells after 48 hrs by SRB assay; format: functional; conditions: UACC-62, 48 h
UACC-257 [10] = assay: Cytotoxicity against human UACC257 cells after 48 hrs by SRB assay; format: functional; conditions: UACC-257, 48 h
UACC-257 [11] = assay: Growth inhibition of human UACC257 cells assessed as cell growth at 10^-6 M incubated for 48 hrs by sulforhodamine B assay relative to control; format: functional; conditions: UACC-257, 48 h, read-out: Activity
OVCAR-5 = assay: Growth inhibition of human OVCAR5 cells assessed as cell growth at 10^-4 M incubated for 48 hrs by sulforhodamine B assay relative to control; format: functional; conditions: OVCAR-5, 48 h, read-out: Activity
ACHN = assay: Growth inhibition of human ACHN cells assessed as cell growth at 10^-5 M incubated for 48 hrs by sulforhodamine B assay relative to control; format: functional; conditions: read-out: Activity
HOP-92 [12] = assay: Growth inhibition of human HOP92 cells assessed as cell growth at 10^-7 M incubated for 48 hrs by sulforhodamine B assay relative to control; format: functional; conditions: HOP-92, 48 h, read-out: Activity
SN12C = assay: Growth inhibition of human SN12C cells assessed as cell growth at 10^-8 M incubated for 48 hrs by sulforhodamine B assay relative to control; format: functional; conditions: read-out: Activity
KM12 = assay: Growth inhibition of human KM12 cells assessed as cell growth at 10^-7 M incubated for 48 hrs by sulforhodamine B assay relative to control; format: functional; conditions: KM12, 48 h, read-out: Activity
[13] = read-out: pLC50 (the source's name) (converted)
[14] = read-out: LC50 (the source's name)

**Q.** `C#C[C@@]1(O)[C@@H](CO)O[C@@H](n2ccc3c(N)ncnc32)[C@@H]1O` was tested. Which growth at 10 µM (Hs-578T) did it give?
**A.** 19%

**Q.** What about the growth at 0.1 µM (MDA-MB-468) of the same molecule?
**A.** 97%

**Q.** What about the growth at 100 µM (HCT-116) of the same molecule?
**A.** -54%

**Q.** What about the growth at 1 µM (A549 [1]) of the same molecule?
**A.** 56%

**Q.** What about the growth at 1 µM (HL-60(TB) [2]) of the same molecule?
**A.** 68%

**Q.** What about the TGI (U-251; read-out: TGI) of the same molecule?
**A.** 11.8 µM

**Q.** And the GI50 (U-251; read-out: pGI50 (converted))?
**A.** 2.45 µM

**Q.** What about the CC50 (U-251; [13]) of the same molecule?
**A.** > 100 µM

**Q.** And the TGI (U-251; read-out: pTGI (converted))?
**A.** 11.7 µM

**Q.** And the growth at 0.1 µM (OVCAR-3 [3])?
**A.** 106%

**Q.** And the TGI (OVCAR-4; read-out: TGI)?
**A.** 7.79 µM

**Q.** And the GI50 (OVCAR-4; read-out: pGI50 (converted))?
**A.** 1.95 µM

**Q.** And the CC50 (OVCAR-4; [13])?
**A.** 28.2 µM

**Q.** And the TGI (OVCAR-4; read-out: pTGI (converted))?
**A.** 7.76 µM

**Q.** What about the growth at 1 µM (RXF 393) of the same molecule?
**A.** 88%

**Q.** And the TGI (SF-295; read-out: TGI)?
**A.** 5.33 µM

**Q.** And the GI50 (SF-295; read-out: pGI50 (converted))?
**A.** 1.74 µM

**Q.** And the CC50 (SF-295; [13])?
**A.** > 100 µM

**Q.** What about the TGI (SF-295; read-out: pTGI (converted)) of the same molecule?
**A.** 5.37 µM

**Q.** And the growth at 1 µM (OVCAR-3 [4])?
**A.** 92%

**Q.** What about the CC50 (K562; [14]) of the same molecule?
**A.** > 100 µM

**Q.** What about the TGI (K562; read-out: TGI) of the same molecule?
**A.** > 100 µM

**Q.** And the GI50 (K562; read-out: pGI50 (converted))?
**A.** 0.813 µM

**Q.** And the TGI (K562; read-out: pTGI)?
**A.** > 100 µM

**Q.** What about the growth at 100 µM (SW-620 [5]) of the same molecule?
**A.** -45%

**Q.** And the TGI (SW-620 [6]; read-out: TGI)?
**A.** 12.7 µM

**Q.** What about the GI50 (SW-620 [6]; read-out: pGI50 (converted)) of the same molecule?
**A.** 0.49 µM

**Q.** What about the CC50 (SW-620 [6]; [13]) of the same molecule?
**A.** > 100 µM

**Q.** What about the TGI (SW-620 [6]; read-out: pTGI (converted)) of the same molecule?
**A.** 12.6 µM

**Q.** And the TGI (HOP-92 [7]; read-out: TGI)?
**A.** 5.56 µM

**Q.** What about the GI50 (HOP-92 [7]; read-out: pGI50 (converted)) of the same molecule?
**A.** 2.04 µM

**Q.** What about the CC50 (HOP-92 [7]; [13]) of the same molecule?
**A.** 22.9 µM

**Q.** What about the TGI (HOP-92 [7]; read-out: pTGI (converted)) of the same molecule?
**A.** 5.62 µM

**Q.** What about the growth at 0.01 µM (Malme-3M) of the same molecule?
**A.** 86%

**Q.** What about the growth at 0.01 µM (A549 [8]) of the same molecule?
**A.** 100%

**Q.** And the TGI (SK-OV-3; read-out: TGI)?
**A.** 5.24 µM

**Q.** And the GI50 (SK-OV-3; read-out: pGI50 (converted))?
**A.** 1.07 µM

**Q.** What about the CC50 (SK-OV-3; [13]) of the same molecule?
**A.** > 100 µM

**Q.** What about the TGI (SK-OV-3; read-out: pTGI (converted)) of the same molecule?
**A.** 5.25 µM

**Q.** What about the growth at 0.1 µM (HL-60(TB) [9]) of the same molecule?
**A.** 105%

**Q.** And the growth at 0.1 µM (HOP-62)?
**A.** 103%

**Q.** What about the pIC50 (CCRF-CEM) of the same molecule?
**A.** 6.15

**Q.** And the CC50 (HT-29; [14])?
**A.** > 100 µM

**Q.** And the TGI (HT-29; read-out: TGI)?
**A.** 10 µM

**Q.** And the GI50 (HT-29; read-out: pGI50 (converted))?
**A.** 0.977 µM

**Q.** What about the TGI (HT-29; read-out: pTGI (converted)) of the same molecule?
**A.** 10 µM

**Q.** What about the TGI (UACC-62; read-out: TGI) of the same molecule?
**A.** 4.48 µM

**Q.** And the GI50 (UACC-62; read-out: pGI50 (converted))?
**A.** 1.78 µM

**Q.** And the CC50 (UACC-62; [13])?
**A.** 19.5 µM

**Q.** What about the TGI (UACC-62; read-out: pTGI (converted)) of the same molecule?
**A.** 4.47 µM

**Q.** And the TGI (UACC-257 [10]; read-out: TGI)?
**A.** 7.05 µM

**Q.** What about the GI50 (UACC-257 [10]; read-out: pGI50 (converted)) of the same molecule?
**A.** 2.29 µM

**Q.** What about the CC50 (UACC-257 [10]; [13]) of the same molecule?
**A.** 55 µM

**Q.** What about the TGI (UACC-257 [10]; read-out: pTGI (converted)) of the same molecule?
**A.** 7.08 µM

**Q.** And the growth at 1 µM (UACC-257 [11])?
**A.** 88%

**Q.** And the growth at 100 µM (OVCAR-5)?
**A.** -31%

**Q.** What about the growth at 10 µM (ACHN) of the same molecule?
**A.** -18%

**Q.** What about the growth at 0.1 µM (HOP-92 [12]) of the same molecule?
**A.** 104%

**Q.** What about the growth at 0.01 µM (SN12C) of the same molecule?
**A.** 94%

**Q.** And the growth at 0.1 µM (KM12)?
**A.** 102%
